{
  "source": "paper PMC10871333",
  "about": "(bioRxiv, 2024)",
  "key": {"HP1α": {"tested_on": "HP1α", "settings": "ref [27]; cited from earlier work"}, "HP1α-DNA condensates [1]": {"molecular_target": "T1, HP1α-DNA condensates (Homo sapiens, UniProt P45973)", "T1 sequence (P45973 whole entry)": "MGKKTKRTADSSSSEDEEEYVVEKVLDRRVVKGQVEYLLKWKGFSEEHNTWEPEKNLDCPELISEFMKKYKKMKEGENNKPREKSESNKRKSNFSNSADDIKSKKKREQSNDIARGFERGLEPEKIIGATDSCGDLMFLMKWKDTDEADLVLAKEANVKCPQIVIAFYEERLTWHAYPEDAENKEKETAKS", "assay": "Microrheology", "assay_type": "physicochemical", "method_in_brief": "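HP1α at 20 μM with 40nM 2.5kbp, 20nM 4kbp or 9nM 10kbp DNA, with or without 10 or 42μM H3K9me3 peptide. 200nm carboxylated fluorescent beads were embedded and tracked on a spinning-disc confocal (x63/1.4NA oil) at 200ms interval, 1000 frames, 10–50ms exposure, 23°C ± 2°C. Beads near boundaries were avoided. 2D MSD was time- and ensemble-averaged, and α was taken as the log-log slope versus lag time.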"}, "HP1α-DNA condensates [2]": {"molecular_target": "T1, HP1α-DNA condensates", "assay": "FRAP of Alexa-488 labeled HP1α in HP1α-DNA condensates", "assay_type": "physicochemical", "settings": "for FRAP dynamics of HP1α, in words: HP1α-DNA condensates, all three DNA lengths, no histone peptide", "method_in_brief": "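Alexa-488 maleimide-labeled HP1α (~1%) mixed with unlabeled protein to 20uM in 70mM KCl, 20mM HEPES, 1mM DTT, pH 7.4. DNA 40nM (2.5kbp) to 9nM (10kbp), with or without H3K9me3 peptide up to 42μM, at 23°C. A 0.5–1um area bleached on a spinning-disc confocal. Recovery was fitted to an exponential to give mobile fraction (I0) and half-time ln(2)/β.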"}, "[3]": {"tested_on": "DNA (2.5kbp, 4kbp, 10kbp)", "assay": "Phase separation of HP1α with DNA of different length", "assay_type": "physicochemical", "method_in_brief": "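HP1α was 0.22um-filtered, buffer-exchanged and mixed with dsDNA to 20uM HP1α (12.5–20μM tested) and nanomolar DNA. Buffer was 70mM KCl, 20mM HEPES, 1mM DTT, pH 7.5, in a 7ul reaction at 23°C on Pluronic F-127–treated slides. Imaging used wide-field DIC with a ×40 air objective at t=0 and 60 min.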"}, "[4]": {"settings": "70mM KCl, 20mM HEPES, 1mM DTT, pH 7.5"}, "[5]": {"settings": "with HP1α 12.5μM-20μM, 70mM KCl, 20mM HEPES, 1mM DTT, pH 7.5"}},
  "note": "“And” between values parts separate entries of the source, which are not always exact repeats. Equal entries are not always repeated.",
  "data": [
    {"substance": "H3K4me3: human N-terminal histone H3 tail (residues 1–22) with trimethylation of lysine 4, purchased from Bachem", "values": [
      {"measurement": "binding of HP1α chromodomain to histone H3 mark", "setting": "HP1α", "value": "does not bind"}
    ]},
    {"substance": "HP1α: Recombinantly expressed and purified HP1α (MW = 22kDa) from Biomatik Corporation", "values": [
      {"measurement": "average diffusive exponent α, 10kbp DNA condensates", "setting": "HP1α-DNA condensates [1]; 20 μM HP1α and 9nM 10kbp DNA, no peptide, 200nm beads, 200ms interval, 23°C", "value": "0.58±0.05"},
      {"measurement": "average diffusive exponent α, 4kbp DNA condensates", "setting": "HP1α-DNA condensates [1]; 20 μM HP1α and 20nM 4kbp DNA, no peptide, 200nm beads, 200ms interval, 23°C", "value": "0.72±0.02"},
      {"measurement": "diffusive exponent α, 2.5kbp DNA condensates", "setting": "HP1α-DNA condensates [1]; 20 μM HP1α and 40nM 2.5kbp DNA, no peptide, 200nm beads, 200ms interval, 23°C", "value": "0.85±0.06 and ~ 0.85±0.06"},
      {"measurement": "FRAP dynamics of HP1α, in words", "setting": "HP1α-DNA condensates [2]", "value": "remain dynamic"},
      {"measurement": "FRAP dynamics of HP1α, in words", "setting": "HP1α-DNA condensates [2]; listed as HP1a", "value": "rapid recovery"},
      {"measurement": "morphology with 4kbp DNA (9nM or 15nM) at t=0min and t=60min", "setting": "[3]; 20μM HP1α, DIC 40x", "value": "spherical condensates can be seen"},
      {"measurement": "morphology change with 10kbp DNA (9nM or 15nM) over 1hour", "setting": "[3]; 20μM HP1α, t=0min and t=60min, DIC 40x", "value": "changes in the morphology (from asymmetric to spherical)"},
      {"measurement": "assembly morphology with 10kbp DNA", "setting": "[3]; [4]", "value": "assemblies with an asymmetric morphology were initially observed before transitioning to spherical droplets"},
      {"measurement": "droplet morphology with 2.5kbp and 4kbp DNA", "setting": "[3]; [4]", "value": "spherical droplets appeared instantaneously"},
      {"measurement": "time of transition from asymmetric to spherical droplets with 10kbp DNA", "setting": "[3]; [4]", "value": "≤ 1", "unit": "h"},
      {"measurement": "solubility / phase behavior of HP1α in the absence of DNA", "setting": "[3]; same HP1α concentration, 70mM KCl, 20mM HEPES, 1mM DTT, pH 7.5", "value": "remains soluble"},
      {"measurement": "phase separation with DNA", "setting": "[3]; three DNA lengths (2500, 4000, 10000 bp) at nanomolar concentrations, 70mM KCl, 20mM HEPES, 1mM DTT, pH 7.5, 23°C, DIC 40x", "value": "undergoes phase separation"},
      {"measurement": "DNA concentration inducing phase separation, 2500 bp DNA", "setting": "[3]; [5]", "value": 30, "unit": "nM"},
      {"measurement": "DNA concentration inducing phase separation, 10000 bp DNA", "setting": "[3]; [5]", "value": 9, "unit": "nM"}
    ]},
    {"substance": "H3K9me3: human N-terminal histone H3 tail (residues 1–22) with trimethylated lysine 9, purchased from Bachem [reference compound]", "values": [
      {"measurement": "decrease in α with H3K9me3 compared with lengthening the DNA to 10kbp", "setting": "HP1α-DNA condensates [1]; 2.5kb DNA condensates", "value": "more pronounced"},
      {"measurement": "mobile fraction of HP1α in condensates with peptide, 10μM peptide", "setting": "HP1α-DNA condensates [2]; H3K9me3 peptide 10μM, Alexa488-HP1α, 2.5kbp DNA condensates, FRAP", "value": "~ 100%"},
      {"measurement": "binding of HP1α chromodomain to histone H3 mark", "setting": "HP1α", "value": "recognizes and binds specifically"}
    ]},
    {"substance": "unmodified H3: unmodified human N-terminal histone H3 tail (residues 1–22), purchased from Bachem", "values": [
      {"measurement": "binding of HP1α chromodomain to histone H3 mark", "setting": "HP1α", "value": "does not bind"}
    ]}
  ]
}
